This is an account of results in ChEMBL document CHEMBL4184105, “Synthesis and biological evaluation of novel mono- and bivalent ASGP-R-targeted drug-conjugates” (Bioorg Med Chem Lett, 2018).

Activity calls are given as the source filed them. The rule behind the calls is not given here.

Data set [1] concerns HepG2. The experiment in a line: Cytotoxicity against human HepG2 cells by MTS assay. It is filed as functional. In general terms: Tetrazolium assays rely on reduction of a dye to a coloured formazan, in cell work by metabolically active cells.
The subject of data set [2] is HepG2. In words: Induction of morphological changes in human HepG2 cells assessed as abnormal nuclei at 1 umol after 24 hrs by DAPI staining-based immunofluorescence assay. It is filed as functional, cell-based. In a few lines:
(§1)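 HepG2 cells were fixed, permeabilized and immunostained with an anti-α-tubulin antibody, with nuclei counterstained by DAPI. Nuclear and cytoskeletal (microtubule, mitotic spindle) morphology was then examined by immunofluorescence microscopy alongside untreated cells.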

In data set [3] the test system is HepG2. In words: Induction of morphological changes in human HepG2 cells assessed as altered microtubule structure at 1 umol after 24 hrs by DAPI staining-based immunofluorescence assay. It is filed as functional, cell-based. An outline of the steps:
as §1

Data set [4] is described as follows: Stability of compound at pH 7.4 after 24 hrs by HPLC-MS analysis. As to conditions: buffer, pH 7.4, 24 h. It is filed as physicochemical.
Data set [5] can be described thus: Stability of compound at pH 5 after 24 hrs by HPLC-MS analysis. As to conditions: buffer, pH 5, 24 h. It is filed as physicochemical.
Data set [6] relates to HepG2. The experiment in a line: Induction of morphological changes in human HepG2 cells assessed as mitosis with more than 2 poles at 1 umol after 24 hrs by DAPI staining-based immunofluorescence assay. The format is functional, cell-based. An outline of the steps:
as §1

Data set [7] is described as follows: Binding affinity to rabbit asialoglycoprotein receptor by SPR assay. The arrangement: species or system Oryctolagus cuniculus. For orientation: SPR reads the build-up and loss of mass on a sensor chip optically.

The CC50 is the concentration at which the toxic effect on the cells reaches its halfway point. A higher CC50 goes with lower toxicity to the cells. With `CC(=O)O[C@H]1C(=O)[C@@]2(C)[C@H]([C@H](OC(=O)c3ccccc3)[C@]3(O)C[C@H](OC(=O)[C@H](O)[C@@H](NC(=O)c4ccccc4)c4ccccc4)C(C)=C1C3(C)C)[C@]1(OC(C)=O)CO[C@@H]1C[C@@H]2O` [PACLITAXEL], the cytotoxic concentration (CC50) in data set [1] lay in the range of 0.12 to 0.21 µM. Besides, the result in data set [2], in data set [3] and in data set [6] was Active. Also, the Stability entry in data set [4] and in data set [5] was “Stable” in each case.
For orientation: Kd means the equilibrium constant for the complex coming apart. The low end stands for a tighter complex, the high end for a looser complex. `CC(=O)N[C@H]1[C@H](OCCCCCCNC(=O)CCOCC(COCCC(=O)NCCCCCCO[C@@H]2O[C@H](CO)[C@H](O)[C@H](O)[C@H]2NC(C)=O)(COCCC(=O)NCCCCCCO[C@@H]2O[C@H](CO)[C@H](O)[C@H](O)[C@H]2NC(C)=O)NC(=O)CCCCCCCCCCN=[N+]=[N-])O[C@H](CO)[C@H](O)[C@@H]1O`: in data set [7], binding was put at a Kd of 0.00216 µM. This lies in the single-digit nanomolar range.
`C=CCO[C@@H]1O[C@H](Cn2cc(CCCC(=O)O[C@@H](C(=O)O[C@H]3C[C@@]4(O)[C@@H](OC(=O)c5ccccc5)[C@@H]5[C@]6(OC(C)=O)CO[C@@H]6C[C@H](O)[C@@]5(C)C(=O)[C@H](OC(C)=O)C(=C3C)C4(C)C)[C@@H](NC(=O)c3ccccc3)c3ccccc3)nn2)[C@H](O)[C@H](O)[C@H]1NC(C)=O`: the cytotoxic concentration (CC50) in data set [1] is 3.25 µM. Further, the result in data set [2], in data set [3] and in data set [6] was Active. The Stability result in data set [4] and in data set [5] was “Stable” each time. The same molecule yielded a Kd in data set [7] of 0.000161 µM.
In turn, `CC(=O)N[C@@H]1[C@@H](O)[C@@H](O)[C@@H](CO)O[C@H]1n1cc(CCCC(=O)O[C@@H](C(=O)O[C@H]2C[C@@]3(O)[C@@H](OC(=O)c4ccccc4)[C@@H]4[C@]5(OC(C)=O)CO[C@@H]5C[C@H](O)[C@@]4(C)C(=O)[C@H](OC(C)=O)C(=C2C)C3(C)C)[C@@H](NC(=O)c2ccccc2)c2ccccc2)nn1` registered a cytotoxic concentration (CC50) in data set [1] of 0.092 µM. For the same molecule, the Stability result in data set [4] and in data set [5] was “Stable” in each case. Also, the Kd in data set [7] turned out to be 0.00221 µM.
For `C=CCO[C@@H]1O[C@H](Cn2cc(CCCC(=O)O[C@H]3C[C@H]4OC[C@@]4(OC(C)=O)[C@H]4[C@H](OC(=O)c5ccccc5)[C@]5(O)C[C@H](OC(=O)[C@H](OC(=O)CCCc6cn(C[C@H]7O[C@@H](OCC=C)[C@H](NC(C)=O)[C@@H](O)[C@H]7O)nn6)[C@@H](NC(=O)c6ccccc6)c6ccccc6)C(C)=C([C@@H](OC(C)=O)C(=O)[C@]34C)C5(C)C)nn2)[C@H](O)[C@H](O)[C@H]1NC(C)=O`, the Stability result in data set [4] and in data set [5] was “Stable” in each case. This molecule also yielded a Kd in data set [7] of 0.000327 µM.
As for `CC(=O)N[C@H]1[C@H](OCCn2cc(CCCC(=O)O[C@@H](C(=O)O[C@H]3C[C@@]4(O)[C@@H](OC(=O)c5ccccc5)[C@@H]5[C@]6(OC(C)=O)CO[C@@H]6C[C@H](O)[C@@]5(C)C(=O)[C@H](OC(C)=O)C(=C3C)C4(C)C)[C@@H](NC(=O)c3ccccc3)c3ccccc3)nn2)O[C@H](CO)[C@H](O)[C@@H]1O`, in data set [1], the 50% cytotoxic concentration (CC50) stood at 0.82 µM. Also, the result in data set [2], in data set [3] and in data set [6] was Active. Besides, the Stability result in data set [4] and in data set [5] was “Stable” in each case. For the same molecule, the Kd in data set [7] is 0.249 µM.
Regarding `CC(=O)N[C@H]1[C@H](OCCCCCCNC(=O)CCOCC(COCCC(=O)NCCCCCCO[C@@H]2O[C@H](CO)[C@H](O)[C@H](O)[C@H]2NC(C)=O)(COCCC(=O)NCCCCCCO[C@@H]2O[C@H](CO)[C@H](O)[C@H](O)[C@H]2NC(C)=O)NC(=O)CCCCCCCCCCn2cc(CCCC(=O)O[C@@H](C(=O)O[C@H]3C[C@@]4(O)[C@@H](OC(=O)c5ccccc5)[C@@H]5[C@]6(OC(C)=O)CO[C@@H]6C[C@H](O)[C@@]5(C)C(=O)[C@H](OC(C)=O)C(=C3C)C4(C)C)[C@@H](NC(=O)c3ccccc3)c3ccccc3)nn2)O[C@H](CO)[C@H](O)[C@@H]1O`, the midpoint of cytotoxicity in data set [1], the CC50, lay at 0.11 µM. In addition, the Stability entry in data set [4] and in data set [5] was “Stable” in each case. Besides, in data set [7], binding was characterised by a dissociation constant (Kd) of 0.00136 µM.
`CC(=O)N[C@H]1[C@H](OCCn2cc(CCCC(=O)O[C@H]3C[C@H]4OC[C@@]4(OC(C)=O)[C@H]4[C@H](OC(=O)c5ccccc5)[C@]5(O)C[C@H](OC(=O)[C@H](OC(=O)CCCc6cn(CCO[C@@H]7O[C@H](CO)[C@H](O)[C@H](O)[C@H]7NC(C)=O)nn6)[C@@H](NC(=O)c6ccccc6)c6ccccc6)C(C)=C([C@@H](OC(C)=O)C(=O)[C@]34C)C5(C)C)nn2)O[C@H](CO)[C@H](O)[C@@H]1O`: the outcome in data set [2], in data set [3] and in data set [6] was Active. Further, the Stability entry in data set [4] and in data set [5] was “Stable” in each case.
As to `CC(=O)N[C@@H]1[C@@H](O)[C@@H](O)[C@@H](CO)O[C@H]1n1cc(CCCC(=O)O[C@H]2C[C@H]3OC[C@@]3(OC(C)=O)[C@H]3[C@H](OC(=O)c4ccccc4)[C@]4(O)C[C@H](OC(=O)[C@H](OC(=O)CCCc5cn([C@@H]6O[C@H](CO)[C@H](O)[C@H](O)[C@H]6NC(C)=O)nn5)[C@@H](NC(=O)c5ccccc5)c5ccccc5)C(C)=C([C@@H](OC(C)=O)C(=O)[C@]23C)C4(C)C)nn1`, the half-maximal cytotoxic concentration (CC50) in data set [1] amounted to 22.9 µM. Also, the outcome in data set [2], in data set [3] and in data set [6] was Active. Besides, the Stability result in data set [4] and in data set [5] was “Stable” in each case. The molecule also yielded a dissociation constant (Kd) in data set [7] of 0.00139 µM.
